Measurements as given in ChEMBL document CHEMBL1124476, “1-(2-aminoethyl)-6-aryl-4H- [1,2,4]triazolo[4,3-a][1,4]benzodiazepines with diuretic and natriuretic activity” (J Med Chem, 1989).

Tests used:
Rattus norvegicus [1] = species on record: Rattus norvegicus; test: […]; type: ADME, organism-based, Urine; set-up: dose 30 mg/kg, route oral; details: in vivo, po, 30 mg/kg
In short: (§1)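 Male Sprague-Dawley rats, about 160 g, fasted 24 h and water withheld 1 1/2 h beforehand; food and water withheld during the test. Dosing by gavage with 25 mL/kg 0.9% saline containing 0.5% (carboxymethyl)cellulose, agent dissolved or suspended. Three cages of two rats each per dose, held in metabolism cages. Urine collected over 5 h. Volume given in mL, Na+ in mequiv. Significance versus control at P < 0.05.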

Rattus norvegicus [2] = test: Mean excretion of chloride in conscious rats at a dose of 10 mg/kg given orally; type: ADME, organism-based; set-up: dose 10 mg/kg, route oral; details: in vivo, po
In short: (§2)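 Secondary dose-response in male Sprague-Dawley rats (~160 g), fasted and hydrated as in the primary screen. Oral gavage at 0.3-100 mg/kg in 25 mL/kg saline/0.5% CMC, three cages of two rats per dose. Urine collected 5 h; Na, K, Cl, HCO3 measured. Values are mean excretion (mequiv), compared with controls at P < 0.05.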

Rattus norvegicus [3] = test: Mean excretion of sodium in conscious rats at a dose of 100 mg/kg given orally; type: ADME, organism-based; set-up: dose 100 mg/kg, route oral; details: in vivo, po; in short: as §1
Rattus norvegicus [4] = test: Mean excretion of sodium in conscious rats at a dose of 3.0 mg/kg given orally; type: ADME, organism-based; set-up: dose 3 mg/kg, route oral; details: in vivo, po; in short: as §1
Rattus norvegicus [5] = test: Mean excretion of potassium in conscious rats at a dose of 30 mg/kg given orally; type: ADME, organism-based; set-up: dose 30 mg/kg, route oral; details: in vivo, po; in short: as §2
Rattus norvegicus [6] = species on record: Rattus norvegicus; test: […]; type: ADME, organism-based, Urine; set-up: dose 10 mg/kg, route oral; details: in vivo, po, 10 mg/kg; in short: as §1
Rattus norvegicus [7] = test: Mean excretion of chloride in conscious rats at a dose of 30 mg/kg given orally; type: ADME, organism-based; set-up: dose 30 mg/kg, route oral; details: in vivo, po; in short: as §2
Rattus norvegicus [8] = test: Mean excretion of potassium in conscious rats at a dose of 100 mg/kg given orally; type: ADME, organism-based; set-up: dose 100 mg/kg, route oral; details: in vivo, po; in short: as §2
[9] = Diuretic activity at 40 mg/kg (screening dose 84.7 umol/kg) in […] in a one stage experiment; T/C = urine vol of treated rats / urine vol of control rats; type: functional
In short: (§3)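 40 mg/kg given by gavage in 25 mL/kg 0.9% saline with 0.5% (carboxymethyl)cellulose. Four rats per agent, two per metabolism cage; 20 controls; 5 h urine. T/C = treated/control urine volume. Stage-1 T/C of 1.66 or more leads to stage 2; product T/C1·T/C2 of 3.34 or more counts as active.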

Rattus norvegicus [10] = test: Mean excretion of sodium in conscious rats at a dose of 0.3 mg/kg given orally; type: ADME, organism-based; set-up: dose 0.3 mg/kg, route oral; details: in vivo, po; in short: as §1
Rattus norvegicus [11] = test: Mean excretion of potassium in conscious rats at a dose of 0.3 mg/kg given orally; type: ADME, organism-based; set-up: dose 0.3 mg/kg, route oral; details: in vivo, po; in short: as §2
Rattus norvegicus [12] = test: Mean excretion of potassium in conscious rats at a dose of 3.0 mg/kg given orally; type: ADME, organism-based; set-up: dose 3 mg/kg, route oral; details: in vivo, po; in short: as §2
Rattus norvegicus [13] = test: Mean excretion of sodium in conscious rats at a dose of 30 mg/kg given orally; type: ADME, organism-based; set-up: dose 30 mg/kg, route oral; details: in vivo, po; in short: as §1
Rattus norvegicus [14] = test: Mean excretion of chloride in conscious rats at a dose of 100 mg/kg given orally; type: ADME, organism-based; set-up: dose 100 mg/kg, route oral; details: in vivo, po; in short: as §2
[15] = Diuretic activity at 40 mg/kg (screening dose-84.7 umol/kg) in […] in a two stage experiment; T/C1.2 = urine vol of treated rats / urine vol of control rats; type: functional; in short: as §3
Rattus norvegicus [16] = test: Mean excretion of potassium in conscious rats at a dose of 1.0 mg/kg given orally; type: ADME, organism-based; set-up: dose 1 mg/kg, route oral; details: in vivo, po; in short: as §2
Rattus norvegicus [17] = test: Mean excretion of potassium in conscious rats at a dose of 10 mg/kg given orally; type: ADME, organism-based; set-up: dose 10 mg/kg, route oral; details: in vivo, po; in short: as §2
Rattus norvegicus [18] = species on record: Rattus norvegicus; test: […]; type: ADME, organism-based, Urine; set-up: dose 100 mg/kg, route oral; details: in vivo, po, 100 mg/kg; in short: as §1
Rattus norvegicus [19] = species on record: Rattus norvegicus; test: […]; type: ADME, organism-based, Urine; set-up: dose 0.3 mg/kg, route oral; details: in vivo, po, 0.3 mg/kg
In short: (§4)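 Dose-response test in male Sprague-Dawley rats of about 160 g, fasted 24 h, with water withheld 1½ h before and during the test. Each rat got a single gavage of 25 mL/kg 0.9% saline with 0.5% carboxymethylcellulose carrying the agent (0.3–100 mg/kg range). Rats were housed two per metabolism cage, and urine was collected for 5 h. Mean urine volume (mL) was compared with controls (P < 0.05).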

Rattus norvegicus [20] = test: Mean excretion of […] in conscious rats at a dose of 1.0 mg/kg given orally; type: ADME, organism-based; set-up: dose 1 mg/kg, route oral; details: in vivo, po; in short: as §1
Rattus norvegicus [21] = test: Mean excretion of chloride in conscious rats at a dose of 3.0 mg/kg given orally; type: ADME, organism-based; set-up: dose 3 mg/kg, route oral; details: in vivo, po; in short: as §2
Rattus norvegicus [22] = test: Mean excretion of sodium in conscious rats at a dose of 10 mg/kg given orally; type: ADME, organism-based; set-up: dose 10 mg/kg, route oral; details: in vivo, po; in short: as §1
Rattus norvegicus [23] = species on record: Rattus norvegicus; test: […]; type: ADME, organism-based, Urine; set-up: dose 3 mg/kg, route oral; details: in vivo, po, 3 mg/kg; in short: as §1
Rattus norvegicus [24] = species on record: Rattus norvegicus; test: […]; type: ADME, organism-based, Urine; set-up: dose 1 mg/kg, route oral; details: in vivo, po, 1 mg/kg; in short: as §4
Rattus norvegicus [25] = test: Mean excretion of Cl- in conscious rats at a dose of 0.3 mg/kg given orally; type: ADME, organism-based, Urine; set-up: dose 0.3 mg/kg, route oral; details: in vivo, po; in short: as §4
Rattus norvegicus [26] = test: Mean excretion of chloride in conscious rats at a dose of 1.0 mg/kg given orally; type: ADME, organism-based; set-up: dose 1 mg/kg, route oral; details: in vivo, po; in short: as §2
[27] = Diuretic activity at 40 mg/kg (screening dose-94.6 umol/kg) in […] in a one stage experiment; T/C = urine vol of treated rats / urine vol of control rats; type: functional; in short: as §3
[28] = Diuretic activity at 40 mg/kg (screening dose 84 umol/kg) in […] in a one stage experiment; T/C = urine vol of treated rats / urine vol of control rats; type: functional; in short: as §3
[29] = Diuretic activity at 40 mg/kg (screening dose-97.3 umol/kg) in […] in a one stage experiment; T/C = urine vol of treated rats / urine vol of control rats; type: functional; in short: as §3
[30] = Diuretic activity at 40 mg/kg (screening dose-97.3 umol/kg) in […] in a two stage experiment; T/C1.2 = urine vol of treated rats / urine vol of control rats; type: functional; in short: as §3
[31] = Diuretic activity at 40 mg/kg (screening dose-75 umol/kg) in […] in a two stage experiment; T/C1.2 = urine vol of treated rats / urine vol of control rats; type: functional; in short: as §3
[32] = Diuretic activity at 40 mg/kg (screening dose-75 umol/kg) in […] in a one stage experiment; T/C = urine vol of treated rats / urine vol of control rats; type: functional; in short: as §3
[33] = Diuretic activity at 40 mg/kg (screening dose-82.4 umol/kg) in […] in a one stage experiment; T/C = urine vol of treated rats / urine vol of control rats; type: functional; in short: as §3

Row | SMILES | Mean urine volume (Rattus norvegicus [1]) [mL] | Mean excretion of Cl- (Rattus norvegicus [2]) [m equiv] | Mean excretion of Na+ (Rattus norvegicus [3]) [m equiv] | Mean excretion of Na+ (Rattus norvegicus [4]) [m equiv] | Mean excretion of K+ (Rattus norvegicus [5]) [m equiv] | Mean urine volume (Rattus norvegicus [6]) [mL] | Mean excretion of Cl- (Rattus norvegicus [7]) [m equiv] | Mean excretion of K+ (Rattus norvegicus [8]) [m equiv] | Mean excretion of Na+ (Rattus norvegicus [10]) [m equiv] | Mean excretion of K+ (Rattus norvegicus [11]) [m equiv] | Mean excretion of K+ (Rattus norvegicus [12]) [m equiv] | Mean excretion of Na+ (Rattus norvegicus [13]) [m equiv] | Mean excretion of Cl- (Rattus norvegicus [14]) [m equiv] | Mean excretion of K+ (Rattus norvegicus [16]) [m equiv] | Mean excretion of K+ (Rattus norvegicus [17]) [m equiv] | Mean urine volume (Rattus norvegicus [18]) [mL] | Mean urine volume (Rattus norvegicus [19]) [mL] | Mean excretion of Na+ (Rattus norvegicus [20]) [m equiv] | Mean excretion of Cl- (Rattus norvegicus [21]) [m equiv] | Mean excretion of Na+ (Rattus norvegicus [22]) [m equiv] | further results
1 | CN(C)CC(c1ccccc1Cl)c1nnc2n1-c1ccc(Cl)cc1C(c1ccccc1)=NC2 (stereo unspecified) | 6.73 | 1.13 | 1.76 | 0.81 | 0.16 | 5.37 | 1.21 | 0.22 | 1 | 0.25 | 0.22 | 1.22 | 1.69 | 0.24 | 0.21 | 9.85 | 5.36 | 0.93 | 0.84 | 1.03 | T/C 1 [9]: 1.67; T/C 1.2 [15]: 3.77; Mean urine volume (Rattus norvegicus [23]): 4.67 mL; Mean urine volume (Rattus norvegicus [24]): 4.54 mL; Mean excretion of Cl- (Rattus norvegicus [25]): 1.08 m equiv; Mean excretion of Cl- (Rattus norvegicus [26]): 0.93 m equiv
2 | CN(C)CC(CN(C)C)c1nnc2n1-c1ccc(Cl)cc1C(c1ccccc1)=NC2 | – | – | – | – | – | – | – | – | – | – | – | – | – | – | – | – | – | – | – | – | T/C 1 [27]: 1.22
3 | CN(C)CC(c1ccc(Cl)cc1)c1nnc2n1-c1ccc(Cl)cc1C(c1ccccc1)=NC2 (stereo unspecified) | – | – | – | – | – | – | – | – | – | – | – | – | – | – | – | – | – | – | – | – | T/C 1 [28]: 0.9
4 | CN(C)CCc1nnc2n1-c1ccc(Br)cc1C(c1ccccn1)=NC2 | 8.05 | 0.81 | 1.26 | 0.79 | 0.37 | 5.63 | 1.05 | 0.41 | 0.74 | 0.38 | 0.39 | 1.03 | 1.21 | 0.32 | 0.33 | 11.02 | 5.94 | 0.6 | 0.84 | 0.77 | T/C 1 [29]: 1.75; T/C 1.2 [30]: 3.46; Mean urine volume (Rattus norvegicus [23]): 5.53 mL; Mean urine volume (Rattus norvegicus [24]): 4.69 mL; Mean excretion of Cl- (Rattus norvegicus [25]): 0.81 m equiv; Mean excretion of Cl- (Rattus norvegicus [26]): 0.7 m equiv
5 | CN(C)CC(c1ccccc1)c1nnc2n1-c1ccc(I)cc1C(c1ccccc1)=NC2 (stereo unspecified) | 12.9 | 1.5 | 2.09 | 0.66 | 0.24 | 10.8 | 1.73 | 0.24 | 0.75 | 0.18 | 0.23 | 1.98 | 1.82 | 0.25 | 0.19 | 14.57 | 5.09 | 0.65 | 0.76 | 1.64 | T/C 1.2 [31]: 9.39; Mean urine volume (Rattus norvegicus [23]): 4.86 mL; Mean urine volume (Rattus norvegicus [24]): 4.8 mL; Mean excretion of Cl- (Rattus norvegicus [25]): 0.8 m equiv; Mean excretion of Cl- (Rattus norvegicus [26]): 0.7 m equiv; T/C 1 [32]: 3.26
6 | CN(C)CC(c1ccccc1)c1nnc2n1-c1ccc(S(C)(=O)=O)cc1C(c1ccccc1)=NC2 (stereo unspecified) | – | – | – | – | – | – | – | – | – | – | – | – | – | – | – | – | – | – | – | – | T/C 1 [33]: 0.7
